The data set is described as follows: Toxicity liver stage against HepG2, at 10uM. Type of data set: cell-based. Details: test concentration 10 uM, cell line HepG2-A16-CD81EGFP. The note with it: human, HepG2-A16-CD81EGFP cells; read-out: INHIBITION
The method in brief: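 Uninfected HepG2-A16-CD81EGFP cells, 3 × 10^3 per well, 1536-well, plated on prespotted compound at 10 μM final, parasite-free screening media added to match infected plates; puromycin 10 μM positive, DMSO 0.5% negative; run in parallel with 48 h PbLuc assay at 37 °C, 5% CO2; viability by CellTiter-Glo luminescence, normalized to controls.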

Drawing on ChEMBL document CHEMBL4513216, “Probing the Open Global Health Chemical Diversity Library for Multistage-Active Starting Points for Next-Generation Antimalarials” (ACS Infect Dis, 2020), this text covers cytotoxicity for 39 compounds.

The structures appear in SMILES notation.

Turning to `CCN1CCC2(CC1)CC(Nc1ncccn1)CO2` (centres undefined), the cytotoxicity at 10 µM is -21.6%.

Consider `CC(C)(C)NS(=O)(=O)c1ccccc1CNCc1cccc(O)c1`, for which the cytotoxicity at 10 µM was -7.43%.

In the case of `Cc1occc1C(=O)N1CCO[C@H]2[C@H](OCc3cccnc3)CC[C@@H]21`, the cytotoxicity at 10 µM stood at 4.84%.

Regarding `Cc1c(Cl)c(C(F)(F)F)nn1C(C)C(=O)NC1CCN(C)CC1` (centres undefined), the cytotoxicity at 10 µM was -3.13%.

Consider `CNC(=O)c1cccc(CNC(C)c2ccc(F)cc2N(C)C)c1` (centres undefined), for which the cytotoxicity at 10 µM turned out to be 0.508%.

`Cc1ccc(C(NC(=O)Cc2nc3ncccn3n2)C2CC2)cc1` (centres undefined): the cytotoxicity at 10 µM came out at 5.06%.

`CC(C)Oc1cccc(F)c1C(C(=O)O)N1CCCN(C)CC1` (centres undefined): the cytotoxicity at 10 µM came out at 0.992%.

As to `C[C@@H]1CN(Cc2cc(C3CCCCC3)no2)CC[C@@]1(O)C1CC1`, the cytotoxicity at 10 µM worked out at 0.957%.

On to `OC1CN(c2nc3c(C(F)(F)F)cccc3s2)C1`, for which the cytotoxicity at 10 µM was -8.37%.

`Cc1n[nH]c(C)c1NC(=O)CN1CCc2c(nc(C(C)C)n2C)C1`: the cytotoxicity at 10 µM is -5.68%.

For `COc1c(Br)c(C(=O)NC2CCCC2)nn1C`, the cytotoxicity at 10 µM is 6.44%.

Consider `CSc1ccc(C(CC(=O)O)NC(=O)c2cc(C)on2)cc1` (centres undefined), for which the cytotoxicity at 10 µM was -12.1%.

Turning to `Cc1ncsc1C(=O)N1CC[C@@H]2[C@@H](CC1)OCCN2c1cccnc1`, the cytotoxicity at 10 µM is 9.4%.

As to `Cc1cnc(NC(=O)c2cccc(CN(C)Cc3ccno3)c2)s1`, the cytotoxicity at 10 µM is 61.3%.

As to `CCNC(=O)[C@@H]1C[C@@H](NC(=O)c2cccnc2O)CN1Cc1ccsc1`, the cytotoxicity at 10 µM is -5.39%.

Consider `O=S(=O)(C1CC1)N1CCc2c(CN3CCOCC3)cncc2C1`, for which the cytotoxicity at 10 µM was -0.514%.

With `Cc1cc(C(=O)N2CCC3(CCCN(CC4CC4)C3=O)C2)c(C)n1C` (centres undefined), the cytotoxicity at 10 µM was -5.5%.

For `CCn1ccnc1CN1CCN(c2ncnc3ccsc23)CC1C` (centres undefined), the cytotoxicity at 10 µM worked out at 3.04%.

As to `COc1ccc(NC(=O)C(C)(C)C)cc1OCc1cccnc1`, the cytotoxicity at 10 µM was -41.1%.

Regarding `O=c1cc(-c2cc(O)cc(CCC3CCCCN3)c2)cc[nH]1` (centres undefined), the cytotoxicity at 10 µM worked out at 0.749%.

As for `Cc1ncc(CN(C)CC(O)c2ccc(OC(F)(F)F)cc2)s1` (centres undefined), the cytotoxicity at 10 µM came to 9.99%.

With `Cc1cc(C(=O)N2CCc3nnc(N)cc3C2)c(C)n1-c1cccnc1`, the cytotoxicity at 10 µM was -1.25%.

Consider `O=C(NCCCN1CCOCC1)c1ccnc(OCc2ccccc2)c1`, for which the cytotoxicity at 10 µM was -21.4%.

Take `Cc1nc(C)n(CC2CN(Cc3ccncc3)Cc3nccn3C2)n1` (centres undefined): the cytotoxicity at 10 µM was -142%.

As to `CCOc1ccc(S(=O)(=O)NC(=O)CCC2CCCO2)cc1` (centres undefined), the cytotoxicity at 10 µM was -11.5%.

For `CCN1CCCC2(CCN(Cc3nnc(C4CC4)o3)C2)C1=O` (centres undefined), the cytotoxicity at 10 µM was 1.56%.

For `N#CC1(C(=O)N2CCN(Cc3cscn3)CC2)CCCCC1`, the cytotoxicity at 10 µM was -3.27%.

Consider `Cc1nnc(SCCNc2cc(C3CC3)ncn2)s1`, for which the cytotoxicity at 10 µM was -6.67%.

Regarding `Cc1nn(C)c(C)c1C(C)NC(=O)Nc1cccnc1N1CCCC1` (centres undefined), the cytotoxicity at 10 µM was -6.88%.

`CC1=Nc2c(c(O)nn2C(C)C)C(c2cccnc2)S1` (centres undefined): the cytotoxicity at 10 µM was 2.93%.

As for `CC1CCCCN1C(=O)c1cn(-c2ccc(C(F)(F)F)cn2)nn1` (centres undefined), the cytotoxicity at 10 µM was -56.5%.

On to `O=C1CO[C@@H]2CN(S(=O)(=O)c3ccccc3F)C[C@H]2N1`, for which the cytotoxicity at 10 µM stood at 0.0416%.

With `O=C1O[C@@H]2CN(C3CCOCC3)C[C@@H]2N1CCCc1ccc(F)cc1`, the cytotoxicity at 10 µM was 5.77%.

For the compound `CC(C)(C)c1cnc(CN2CCCS2(=O)=O)o1`, the cytotoxicity at 10 µM came to 2.07%.

For `COCCOc1ccc(NC(=O)N2CCCC2c2ccsc2)cn1` (centres undefined), the cytotoxicity at 10 µM was -8.33%.

For the compound `CC1(C(=O)N2CCOCC2)CN(Cc2ncc[nH]2)CCO1` (centres undefined), the cytotoxicity at 10 µM was -11.3%.

Turning to `CC(CO)CN(Cc1ccccc1)Cc1c[nH]cn1` (centres undefined), the cytotoxicity at 10 µM turned out to be 6.04%.

For the compound `Cc1cccnc1NC(=O)c1ccc(F)c(S(=O)(=O)NC2CC2)c1`, the cytotoxicity at 10 µM came out at 1.77%.

Consider `COc1ncc(CN(CCCN2CCOCC2)Cc2ccc(C)o2)cn1`, for which the cytotoxicity at 10 µM was -33%.
